One data set relates to CDK4/cyclin D1. Particulars: read-out: CDK4/cyclin D1 half‐maximal inhibitory concentration, mean ± SD; measured in vitro; cited from earlier work.
In data set [1] the target is T1, organic anion–transporting polypeptide 1B3 (Homo sapiens, UniProt Q9NPD5).
T1 sequence (Q9NPD5 1-702): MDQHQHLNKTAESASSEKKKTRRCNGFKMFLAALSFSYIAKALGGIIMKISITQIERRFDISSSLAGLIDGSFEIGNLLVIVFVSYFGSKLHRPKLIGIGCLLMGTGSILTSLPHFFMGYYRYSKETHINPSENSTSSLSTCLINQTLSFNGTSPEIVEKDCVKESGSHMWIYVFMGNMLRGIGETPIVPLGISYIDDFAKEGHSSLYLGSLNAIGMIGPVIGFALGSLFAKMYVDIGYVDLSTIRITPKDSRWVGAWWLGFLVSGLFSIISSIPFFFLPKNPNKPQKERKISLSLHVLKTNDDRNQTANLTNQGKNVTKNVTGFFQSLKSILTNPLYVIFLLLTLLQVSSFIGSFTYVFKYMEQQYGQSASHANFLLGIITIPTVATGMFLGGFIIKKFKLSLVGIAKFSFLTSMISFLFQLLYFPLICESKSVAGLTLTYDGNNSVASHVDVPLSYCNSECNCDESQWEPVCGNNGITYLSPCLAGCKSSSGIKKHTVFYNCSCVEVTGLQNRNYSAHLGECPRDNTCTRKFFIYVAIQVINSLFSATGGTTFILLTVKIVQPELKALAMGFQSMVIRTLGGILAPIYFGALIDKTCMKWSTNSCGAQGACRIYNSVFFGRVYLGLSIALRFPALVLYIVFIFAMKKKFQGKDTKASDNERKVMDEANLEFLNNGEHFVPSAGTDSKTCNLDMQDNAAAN
Put plainly: Hepatic uptake transporter substrate assessment, OATP1B3. It is filed as in vitro ADME.

Data set [2] in a line: Clarithromycin interaction study. The conditions noted are these: both, human, plasma, po, 50 mg. Type of data set: in vivo.
Data set [3] can be described thus: Rifampin interaction study. It is filed as in vivo, human. The method, boiled down: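 Single oral 200‑mg dose given alone and again with rifampin 600 mg once daily. Plasma levels of parent and active metabolites were measured in both arms, and mean concentration–time profiles are shown with SDs. Cmax and AUC0‑∞ were taken, with Tmax as median (min‑max). The interaction was expressed as with/without‑rifampin ratios of AUC0‑∞ and Cmax.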

A short description of data set [4]: Mass balance study with 14C-labeled abemaciclib. It is filed as in vivo, human.
Data set [5] is described as follows: Biopharmaceutic properties. Type of data set: physicochemical.
Data set [6] concerns the target T2, organic cation transporter 1 (Homo sapiens, UniProt O15245).
T2 sequence (O15245 1-554): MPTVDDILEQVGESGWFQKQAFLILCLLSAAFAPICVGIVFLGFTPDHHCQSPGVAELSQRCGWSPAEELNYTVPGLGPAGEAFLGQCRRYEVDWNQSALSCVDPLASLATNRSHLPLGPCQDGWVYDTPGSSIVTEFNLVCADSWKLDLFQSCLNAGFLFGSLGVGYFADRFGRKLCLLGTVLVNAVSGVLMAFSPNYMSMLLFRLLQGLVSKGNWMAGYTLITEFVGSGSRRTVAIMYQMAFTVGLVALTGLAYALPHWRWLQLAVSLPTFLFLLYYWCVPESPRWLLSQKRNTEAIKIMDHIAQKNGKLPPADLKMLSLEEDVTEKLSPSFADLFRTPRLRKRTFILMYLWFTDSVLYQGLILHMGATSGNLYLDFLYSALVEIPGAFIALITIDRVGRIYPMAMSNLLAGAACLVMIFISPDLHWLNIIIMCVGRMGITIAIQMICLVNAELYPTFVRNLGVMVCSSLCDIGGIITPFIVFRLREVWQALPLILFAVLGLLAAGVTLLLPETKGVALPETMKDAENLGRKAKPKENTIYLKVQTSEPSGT
Put plainly: Hepatic uptake transporter substrate assessment, OCT1. Type of data set: in vitro ADME.

Data set [7] deals with T3, organic anion–transporting polypeptide 1B1 (Homo sapiens, UniProt Q9Y6L6).
T3 sequence (Q9Y6L6 1-691): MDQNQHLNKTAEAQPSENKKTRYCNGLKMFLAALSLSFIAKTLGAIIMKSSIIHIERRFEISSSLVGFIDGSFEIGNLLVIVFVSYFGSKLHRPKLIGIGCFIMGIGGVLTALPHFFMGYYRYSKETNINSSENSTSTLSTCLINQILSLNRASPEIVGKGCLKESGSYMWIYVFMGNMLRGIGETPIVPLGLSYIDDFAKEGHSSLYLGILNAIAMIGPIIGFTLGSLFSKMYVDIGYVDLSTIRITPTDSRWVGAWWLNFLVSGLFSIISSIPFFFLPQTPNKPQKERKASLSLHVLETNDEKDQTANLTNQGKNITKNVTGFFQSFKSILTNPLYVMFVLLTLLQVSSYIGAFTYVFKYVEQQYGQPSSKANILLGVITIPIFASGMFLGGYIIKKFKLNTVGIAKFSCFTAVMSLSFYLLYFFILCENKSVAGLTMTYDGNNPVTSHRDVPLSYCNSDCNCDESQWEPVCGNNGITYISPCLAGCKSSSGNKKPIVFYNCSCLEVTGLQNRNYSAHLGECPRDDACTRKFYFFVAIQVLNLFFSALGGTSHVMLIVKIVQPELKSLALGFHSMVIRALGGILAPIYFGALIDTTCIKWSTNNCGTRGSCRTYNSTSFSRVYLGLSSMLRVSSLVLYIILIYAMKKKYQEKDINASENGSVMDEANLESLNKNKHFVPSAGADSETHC
Put plainly: Hepatic uptake transporter substrate assessment, OATP1B1. Type of data set: in vitro ADME.

A short description of the next data set: Absolute bioavailability. Type of data set: in vivo. Particulars: human, plasma.
Data set [8] can be described thus: Measured physicochemical properties.
The target of a further data set is P‐glycoprotein (Homo sapiens, UniProt P08183). Put plainly: Efflux transporter substrate assessment in vitro, P-glycoprotein. Type of data set: in vitro ADME.
Sequence of P‐glycoprotein (P08183 whole entry): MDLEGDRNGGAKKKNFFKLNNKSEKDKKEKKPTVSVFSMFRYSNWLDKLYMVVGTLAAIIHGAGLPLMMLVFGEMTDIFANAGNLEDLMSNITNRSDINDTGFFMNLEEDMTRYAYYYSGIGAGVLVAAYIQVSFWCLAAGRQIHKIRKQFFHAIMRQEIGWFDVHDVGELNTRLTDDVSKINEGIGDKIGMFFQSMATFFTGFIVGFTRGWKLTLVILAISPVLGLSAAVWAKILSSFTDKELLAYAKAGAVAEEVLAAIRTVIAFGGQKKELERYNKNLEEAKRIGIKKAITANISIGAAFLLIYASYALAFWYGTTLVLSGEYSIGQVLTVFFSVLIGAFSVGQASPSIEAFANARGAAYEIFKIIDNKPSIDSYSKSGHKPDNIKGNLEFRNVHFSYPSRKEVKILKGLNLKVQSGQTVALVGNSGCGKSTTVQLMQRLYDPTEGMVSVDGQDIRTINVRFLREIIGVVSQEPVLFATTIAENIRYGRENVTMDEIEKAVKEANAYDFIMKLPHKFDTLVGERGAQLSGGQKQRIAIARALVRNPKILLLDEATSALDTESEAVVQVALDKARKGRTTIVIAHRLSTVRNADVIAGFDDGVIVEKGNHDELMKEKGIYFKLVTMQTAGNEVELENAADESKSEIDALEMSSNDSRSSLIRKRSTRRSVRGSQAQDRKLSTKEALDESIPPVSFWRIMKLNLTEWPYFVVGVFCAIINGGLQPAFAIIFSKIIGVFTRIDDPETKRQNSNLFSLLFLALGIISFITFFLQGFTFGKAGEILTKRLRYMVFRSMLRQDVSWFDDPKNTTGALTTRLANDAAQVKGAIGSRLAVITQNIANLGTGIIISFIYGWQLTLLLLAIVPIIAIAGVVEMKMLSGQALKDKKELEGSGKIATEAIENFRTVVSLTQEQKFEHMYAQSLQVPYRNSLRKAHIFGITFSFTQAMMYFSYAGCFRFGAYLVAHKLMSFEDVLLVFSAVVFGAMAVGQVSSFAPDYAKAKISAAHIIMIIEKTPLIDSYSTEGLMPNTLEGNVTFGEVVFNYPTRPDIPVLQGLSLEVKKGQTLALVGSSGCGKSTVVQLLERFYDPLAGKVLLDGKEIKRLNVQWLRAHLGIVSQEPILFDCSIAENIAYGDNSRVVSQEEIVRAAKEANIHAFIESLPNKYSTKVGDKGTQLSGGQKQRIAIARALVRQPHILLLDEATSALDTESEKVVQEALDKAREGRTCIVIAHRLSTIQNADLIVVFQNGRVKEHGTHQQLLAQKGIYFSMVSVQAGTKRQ
The target of data set [9] is T4, breast cancer resistance protein (Homo sapiens, UniProt Q9UNQ0).
T4 sequence (Q9UNQ0 1-655): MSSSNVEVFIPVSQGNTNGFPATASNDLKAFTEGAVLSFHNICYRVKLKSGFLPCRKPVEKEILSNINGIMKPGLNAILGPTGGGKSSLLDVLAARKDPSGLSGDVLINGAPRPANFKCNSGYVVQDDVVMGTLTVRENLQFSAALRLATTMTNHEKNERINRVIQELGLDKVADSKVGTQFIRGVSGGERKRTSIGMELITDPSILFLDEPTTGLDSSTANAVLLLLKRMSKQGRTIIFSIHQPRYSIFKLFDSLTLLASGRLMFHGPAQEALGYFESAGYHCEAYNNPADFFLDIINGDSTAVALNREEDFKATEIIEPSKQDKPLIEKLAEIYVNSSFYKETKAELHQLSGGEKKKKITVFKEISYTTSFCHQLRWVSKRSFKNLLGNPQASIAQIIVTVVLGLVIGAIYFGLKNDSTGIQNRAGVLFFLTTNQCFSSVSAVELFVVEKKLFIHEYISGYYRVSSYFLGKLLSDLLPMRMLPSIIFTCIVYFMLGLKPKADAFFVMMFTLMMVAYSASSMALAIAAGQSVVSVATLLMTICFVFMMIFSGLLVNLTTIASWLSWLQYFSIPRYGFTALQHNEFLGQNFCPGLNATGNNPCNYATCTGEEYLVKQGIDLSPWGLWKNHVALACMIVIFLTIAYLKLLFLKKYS
Put plainly: Efflux transporter substrate assessment in vitro, BCRP. Type of data set: in vitro ADME.

The nature of data set [10]: PBPK model input and disposition parameters.
The conditions of data set [11]: cited from earlier work.
Data set [12] is described as follows: Fraction unbound in plasma. Type of data set: in vitro ADME. The conditions noted are these: human.
For data set [13] the following is noted: cited from earlier work. The source holds these as a separate data set.
Where [14] appears, read: both, human, plasma, po, 200 mg.

The values below come from paper PMC7318171 (Journal of Clinical Pharmacology, 2020).

As for `CCN1CCN(Cc2ccc(Nc3ncc(F)c(-c4cc(F)c5nc(C)n(C(C)C)c5c4)n3)nc2)CC1` [Abemaciclib], the IC50 in the data set with CDK4/cyclin D1 was […]. Moreover, the “substrate of organic anion–transporting polypeptide 1B3” value in [1] is on record as “not substrates”. In [2], the exposure (AUC) (in general, concentration integrated over time) is […]; the highest level (Cmax) was […]; the Tmax – broadly, the time from dosing to the highest level – is […]; the half-life – broadly, the time needed for the level to fall by half in the phase considered – was […]. In [3] (setting [14]), the area under the curve (AUC) is 4570 ng·h/mL, the Cmax (usually the maximum level reached in the sampled fluid or tissue) was determined as […], the Tmax was […] and the half-life was […]. The “decrease of AUC” value in data set [3] (with rifampin, observed) is 95%. Further, the “percentage of parent in feces” value in [4] (14C study) came out at 6.76%. In data set [4] (human mass balance study), the “radioactivity excreted in urine” value is reported as […]. This compound showed a CL renal in [4] (human, urine, oral, 150 mg) of […]. Also, in [4] (oral dose, estimated from mass balance study, equation 1), the “Fa (fraction absorbed)” value is recorded as […]. In data set [5], the “permeability (in words)” value is “high permeability” and the “solubility (in words)” value was “high solubility”. The “substrate of organic cation transporter 1” value in data set [6] is recorded as “not substrates”. Moreover, in [7], the “substrate of organic anion–transporting polypeptide 1B1” value is listed as “not substrates”. Also, the half-life in the data set “Absolute bioavailability” was 29.3 h. Also, in “Absolute bioavailability” (iv, 0.4 mg), the Vd (usually a proportionality between amount in the body and measured concentration, not a real space) is 8.93 L/kg; the clearance (in general, the volume of plasma or blood freed of the substance per unit of time) is […]. Also, the logP (commonly the decadic logarithm of the partition coefficient of the neutral form, usually between octanol and water) in data set [8] (octanol/water) turned out to be […]. In addition, the pKa (usually the negative logarithm of the acid dissociation constant) in data set [8] (pKa 2 (basic)) was found to be 4.48. In addition, the “substrate of P‐glycoprotein” value on P‐glycoprotein is on record as “substrate”. For the same compound, the “substrate of breast cancer resistance protein” value in data set [9] is recorded as “substrate”. The “FG in the PBPK model” value in [10] (200‐mg dose) worked out at 0.74. The “FG (fraction escaping first‐pass metabolism in the gut), calculated” value in [10] (200‐mg oral dose, equation 5) is reported as “approximately 0.77”. In [10] (200‐mg oral dose, equations 2-4), the “FH (fraction escaping first‐pass metabolism in the liver)” value amounted to 0.64. The “increase of AUC by a high‐fat and high‐calorie meal” value in data set [11] (abemaciclib and active species) is recorded as 9%. The “time of observed maximum plasma concentration” value in data set [11] (oral administration) is […]. The fraction unbound (as a rule, the share of the substance not bound to proteins or other matrix) in [12] amounted to 0.0557.
Regarding `COc1ccccc1Oc1c(NS(=O)(=O)c2ccc(C(C)(C)C)cc2)nc(-c2ncccn2)nc1OCCO` [Bosentan], in data set [13] (bosentan 125 mg BID 5 days, ketoconazole 200 mg QD), the “Cmax ratio with and without ketoconazole” value is recorded as 1.62.
Turning to `Cc1ncc2n1-c1ccc(Cl)cc1C(c1ccccc1F)=NC2` [Midazolam], the “increase in AUC extrapolated to infinity” value in [13] (IV midazolam with clarithromycin) is given as 3.5 fold.
